In brackets after ≈: the same amount, converted by molar mass.
Experiments:
Candida albicans [1] = test: Antifungal activity against Candida albicans after 48 hrs by broth microdilution technique; format: functional, organism-based
Outline: (§1)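 MIC by broth microdilution following NCCLS guidelines, in RPMI 1640 buffered with MOPS. Starting inoculum 1-5 × 10^3 CFU/mL. Plates incubated at 35 °C. MIC and IC50 read spectrophotometrically at 492 nm after 48 h.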

[2] = Spermicidal activity in human semen assessed as sperm immobilization at 0.1 % w/v up to 30 seconds by phase contrast microscopy; format: functional
Candida parapsilosis = test: Antifungal activity against Candida parapsilosis ATCC 22019 after 48 hrs by broth microdilution technique; format: functional, organism-based; details: Lodderomyces parapsilosis, ATCC 22019, 48 h; outline: as §1
Candida albicans [3] = test: Antifungal activity against Candida albicans clinical isolate CDRI after 48 hrs by broth microdilution technique; format: functional, organism-based; outline: as §1
Staphylococcus aureus = test: Antibacterial activity against Staphylococcus aureus ATCC 25923 after 48 hrs by broth microdilution technique; format: functional; details: ATCC 25923, 48 h
Outline: (§2)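 Broth microdilution following NCCLS guidelines in Mueller Hinton broth. Inoculum held at 1-5 × 10^3 cfu/mL. Plates incubated at 35 °C in a moist, dark chamber for 48 h. MIC and IC50 read spectrophotometrically at 492 nm.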

Candida albicans [4] = test: Antifungal activity against Candida albicans ATCC 10231 after 48 hrs by broth microdilution technique; format: functional, organism-based; details: ATCC 10231, 48 h; outline: as §1
[5] = system: Trichophyton mentagrophytes; test: Antifungal activity against Trichophyton mentagrophytes after 48 hrs by broth microdilution technique; format: functional, organism-based; outline: as §1
Sporothrix schenckii = test: Antifungal activity against Sporothrix schenckii after 48 hrs by broth microdilution technique; format: functional, organism-based; outline: as §1
[6] = Spermicidal activity in human semen assessed as sperm immobilization at 1.0 % w/v up to 30 seconds by phase contrast microscopy; format: functional
Candida albicans [7] = test: Antifungal activity against Candida albicans MTCC 183 after 48 hrs by broth microdilution technique; format: functional, organism-based; details: MTCC 183, 48 h; outline: as §1
Klebsiella pneumoniae = test: Antibacterial activity against Klebsiella pneumoniae after 48 hrs by broth microdilution technique; format: functional; outline: as §2
Candida albicans [8] = test: Antifungal activity against Candida albicans clinical isolate after 48 hrs by broth microdilution technique; format: functional, organism-based; outline: as §1
Cryptococcus neoformans = test: Antifungal activity against Cryptococcus neoformans after 48 hrs by broth microdilution technique; format: functional, organism-based; outline: as §1
Pseudomonas aeruginosa = test: Antibacterial activity against Pseudomonas aeruginosa ATCC BAA-427 after 48 hrs by broth microdilution technique; format: functional; details: ATCC BAA-427, 48 h; outline: as §2
Trichomonas vaginalis = test: Trichomonacidal activity against Trichomonas vaginalis after 48 hrs by trypan blue exclusion assay; format: functional; details: read-out: MEC
Outline: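 T. vaginalis in log phase, grown in TYM with 10% FCS, vitamin mixture and penicillin/streptomycin at 37 °C. DMSO stocks ([…]) serially diluted in TYM down to 0.1 µg/mL; DMSO/TYM vehicle controls. 5 × 10^4 trophozoites added and incubated anaerobically at 37 °C. Viability checked by trypan blue from 3 to 48 h. MIC = lowest concentration killing all cells by 48 h. Three repeats.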

Escherichia coli = test: Antibacterial activity against Escherichia coli ATCC 9637 after 48 hrs by broth microdilution technique; format: functional; details: ATCC 9637, 48 h; outline: as §2
Aspergillus fumigatus = test: Antifungal activity against Aspergillus fumigatus after 48 hrs by broth microdilution technique; format: functional, organism-based; outline: as §1

SMILES | IC50 (Candida albicans [1]) [µg/mL] | Activity [2] [%] | IC50 (Candida parapsilosis) [µg/mL] | IC50 (Candida albicans [3]) [µg/mL] | MIC (Staphylococcus aureus) [µg/mL] | IC50 (Candida albicans [4]) [µg/mL] | IC50 [5] [µg/mL] | IC50 (Sporothrix schenckii) [µg/mL] | Activity [6] [%] | IC50 (Candida albicans [7]) [µg/mL] | MIC (Klebsiella pneumoniae) [µg/mL] | IC50 (Candida albicans [8]) [µg/mL] | IC50 (Cryptococcus neoformans) [µg/mL] | MIC (Pseudomonas aeruginosa) [µg/mL] | minimal effective concentration (Trichomonas vaginalis) [µg/mL] | MIC (Escherichia coli) [µg/mL] | IC50 (Aspergillus fumigatus) [µg/mL]
CSC(=S)n1ccnc1 | 5.75 (≈ 36.3 µM) | 0 | > 50 | > 50 | ≥ 50 | > 50 | > 50 | > 50 | 100 | > 50 | ≥ 50 | > 50 | > 50 | ≥ 50 | > 200 | ≥ 50 | > 50
N#CCCCSC(=S)n1ccnc1 | > 50 | 92 | 5.27 (≈ 24.9 µM) | 43.5 (≈ 206 µM) | ≥ 50 | > 50 | – | > 50 | 100 | > 50 | ≥ 50 | 10.8 (≈ 51 µM) | > 50 | ≥ 50 | > 200 | ≥ 50 | > 50
C=CCSC(=S)n1ccnc1 | > 50 | 0 | 2.09 (≈ 11.3 µM) | 3.94 (≈ 21.4 µM) | ≥ 50 | 7.26 (≈ 39.4 µM) | 4.43 (≈ 24 µM) | 4.96 (≈ 26.9 µM) | 100 | 6.79 (≈ 36.8 µM) | ≥ 50 | 1.8 (≈ 9.77 µM) | 5.75 (≈ 31.2 µM) | ≥ 50 | > 200 | ≥ 50 | > 50
CCCCCCCCSC(=S)n1ccnc1 | 5.72 (≈ 22.3 µM) | 80 | > 50 | 31.4 (≈ 122 µM) | ≥ 50 | 7.68 (≈ 29.9 µM) | 1.48 (≈ 5.77 µM) | – | 100 | 4.61 (≈ 18 µM) | ≥ 50 | 1.06 (≈ 4.13 µM) | > 50 | ≥ 50 | > 200 | ≥ 50 | 6.21 (≈ 24.2 µM)
CCCCCCCCCCCCCCCCSC(=S)n1ccnc1 | > 50 | 0 | > 50 | > 50 | ≥ 50 | > 50 | 18.4 (≈ 50 µM) | > 50 | 100 | > 50 | ≥ 50 | > 50 | > 50 | ≥ 50 | > 200 | ≥ 50 | > 50
O=C1c2ccccc2C(=O)N1CCSC(=S)n1ccnc1 | 5.45 (≈ 17.2 µM) | 0 | > 50 | 30.9 (≈ 97.5 µM) | ≥ 50 | 19.5 (≈ 61.5 µM) | 6.15 (≈ 19.4 µM) | 4.17 (≈ 13.1 µM) | 100 | 11.1 (≈ 34.9 µM) | ≥ 50 | 16 (≈ 50.5 µM) | 28.6 (≈ 90.1 µM) | ≥ 50 | > 200 | ≥ 50 | > 50
CSC(=S)n1ccnc1C | 7.24 (≈ 42 µM) | 0 | > 50 | > 50 | ≥ 50 | 36.8 (≈ 214 µM) | 11.7 (≈ 67.8 µM) | 4.41 (≈ 25.6 µM) | 100 | 37.3 (≈ 216 µM) | ≥ 50 | 25.9 (≈ 151 µM) | 9.1 (≈ 52.8 µM) | ≥ 50 | > 200 | ≥ 50 | > 50
Cc1nccn1C(=S)SCCCC#N | 36 (≈ 160 µM) | 0 | > 50 | 47.7 (≈ 212 µM) | ≥ 50 | > 50 | 24.9 (≈ 111 µM) | > 50 | 95 | 41 (≈ 182 µM) | ≥ 50 | > 50 | > 50 | ≥ 50 | > 200 | ≥ 50 | > 50
C=CCSC(=S)n1ccnc1C | 2.21 (≈ 11.1 µM) | 0 | 10.2 (≈ 51.2 µM) | 7.26 (≈ 36.6 µM) | ≥ 50 | 4.53 (≈ 22.8 µM) | > 50 | 1.5 (≈ 7.56 µM) | 100 | 3.61 (≈ 18.2 µM) | ≥ 50 | 2.1 (≈ 10.6 µM) | 3.35 (≈ 16.9 µM) | ≥ 50 | > 200 | ≥ 50 | 18.1 (≈ 91.3 µM)
